Source: ChEMBL document CHEMBL1137713, “Synthesis and antimalarial activity of pyrazolo and pyrimido benzothiazine dioxide derivatives” (2009)
Calls of active or inactive are those of the source. No cut-off for these calls is given here.

Columns and labels:
[1] = molecular target: T1, Histidine-rich protein PFHRP-II (Plasmodium falciparum) (UniProt P05227); assay: Inhibition of beta-hematin formation assessed as inhibition of flavoprotein polymerization at 5 to 100 mM after 48 hrs; assay type: functional
T1 sequence (whole entry): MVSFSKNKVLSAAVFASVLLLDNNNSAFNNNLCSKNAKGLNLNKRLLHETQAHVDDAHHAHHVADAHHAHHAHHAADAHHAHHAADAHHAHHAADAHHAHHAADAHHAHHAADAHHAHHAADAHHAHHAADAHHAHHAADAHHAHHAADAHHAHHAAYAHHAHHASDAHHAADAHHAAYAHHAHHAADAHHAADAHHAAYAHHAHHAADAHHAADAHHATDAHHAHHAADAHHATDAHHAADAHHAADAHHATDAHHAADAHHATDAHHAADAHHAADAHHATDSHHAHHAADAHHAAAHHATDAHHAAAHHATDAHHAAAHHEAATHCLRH
How it was run: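 Hemin chloride in DMSO is mixed with compound in DMSO (100–5 range), tested in triplicate, with water or DMSO controls. Reaction is started with 0.2 M acetate buffer pH 4.4 and run at 37 °C for 48 h. Pellet is washed twice with DMSO, dissolved in 0.2 N NaOH, diluted 1:2 in 0.1 N NaOH, and read at 405 nm. Result is % inhibition of FP polymerization.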

[2] = tested on: Plasmodium berghei; assay: Antimalarial activity against chloroquine-sensitive Plasmodium berghei ANKA infected BALB/c mice (Mus musculus) erythrocytes at 10 uM after 18 hrs as reduced hemoglobin hydrolysis; assay type: functional
How it was run: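 Trophozoite-rich extract from P. berghei-infected mouse blood (30–50% parasitemia, Percoll-enriched mature forms, saponin-lysed, freeze-thawed) digests native mouse hemoglobin with 10 mM GSH in 0.2 M acetate buffer pH 5.4. Compound is added in DMSO. Incubation is 37 °C for 18 h. Globin 14 kDa band is assessed by SDS-PAGE densitometry against a DMSO control and expressed as % inhibition of hydrolysis.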

[3] = tested on: Plasmodium berghei; assay: Antimalarial activity as MST against chloroquine-sensitive Plasmodium berghei ANKA infected BALB/c mice (Mus musculus) erythrocytes at 20 mg/kg intraperitoneal dose for 4 days (RVb=11.66+/-1.66 days); assay type: functional
[4] = tested on: Plasmodium berghei; assay: Antimalarial activity against chloroquine-sensitive Plasmodium berghei ANKA infected BALB/c mice (Mus musculus) erythrocytes at 20 mg/kg intraperitoneal dose for 4 days as parasitaemia
[5] = tested on: Plasmodium berghei; assay: Antimalarial activity against chloroquine-sensitive Plasmodium berghei ANKA infected BALB/c mice (Mus musculus) erythrocytes at 20 mg/kg intraperitoneal dose for 4 days
[6] = tested on: Plasmodium berghei; assay: Antimalarial activity as parasitaemia against chloroquine-sensitive Plasmodium berghei ANKA infected BALB/c mice (Mus musculus) erythrocytes at 25 mg/kg intraperitoneal dose for 4 days; assay type: functional
How it was run: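 Male Balb-C mice infected with 10^6 P. berghei ANKA-infected erythrocytes; n=6. Compound is given as a DMSO stock diluted in 2% saline–Tween 20, ip once daily for 4 days starting 2 h post-infection. Chloroquine is given at 25 mg/kg. Day-4 parasitemia is read from Giemsa smears and survival days are recorded versus untreated controls. Mean ± SEM.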

[7] = tested on: Plasmodium berghei; assay: Antimalarial activity as MST against chloroquine-sensitive Plasmodium berghei ANKA infected BALB/c mice (Mus musculus) erythrocytes at 25 mg/kg intraperitoneal dose for 4 days (RVb=11.66+/-1.66 days); assay type: functional

SMILES | inhibition [1] | inhibition at 10 µM [2] | also measured
Nc1n[nH]c2c1S(=O)(=O)c1ccc(Cl)cc1N2c1ccc(Br)cc1 | < 5% | 26.7% | 
Nc1n[nH]c2c1S(=O)(=O)c1cc(Cl)ccc1N2c1ccc(Cl)c(Cl)c1 | < 5% | 0% | 
Nc1n[nH]c2c1S(=O)(=O)c1ccc(Cl)cc1N2c1cccc(Cl)c1 | 85.4% | 58.9% | Activity [3]: 12.5 days; Activity [4]: 10.33%
Cc1ccccc1N1c2cc(Cl)ccc2S(=O)(=O)c2c(N)nc(N)nc21 | < 5% | 72.6% | 
Nc1nc(N)c2c(n1)N(c1cccc(Cl)c1)c1ccc(Cl)cc1S2(=O)=O | < 5% | 0% | 
Nc1nc(N)c2c(n1)N(c1ccc(Br)cc1)c1cc(Cl)ccc1S2(=O)=O | < 5% | 49% | 
Cc1ccc(C)c(N2c3cc(Cl)ccc3S(=O)(=O)c3c(N)n[nH]c32)c1 | < 5% | 69.4% | 
Nc1nc(N)c2c(n1)N(c1ccccc1)c1ccc(Cl)cc1S2(=O)=O | < 5% | 0% | 
COc1ccc(N2c3ccc(Cl)cc3S(=O)(=O)c3c(N)n[nH]c32)cc1 | < 5% | 0% | 
COc1cccc(N2c3cc(Cl)ccc3S(=O)(=O)c3c(N)n[nH]c32)c1 | < 5% | 47.3% | 
CC(C)CC(=O)N[C@H](C(=O)N[C@H](C(=O)N[C@@H](CC(C)C)[C@@H](O)CC(=O)N[C@@H](C)C(=O)N[C@@H](CC(C)C)[C@@H](O)CC(=O)O)C(C)C)C(C)C [PEPSTATIN] |  | 92.9% | 
Nc1nc(N)c2c(n1)N(c1ccc(Cl)c(Cl)c1)c1ccc(Cl)cc1S2(=O)=O | < 5% | 0% | 
COc1cccc(N2c3ccc(Cl)cc3S(=O)(=O)c3c(N)n[nH]c32)c1 | < 5% | 0% | 
Nc1nc(N)c2c(n1)N(c1ccccc1)c1cc(Cl)ccc1S2(=O)=O | < 5% | 83.7% | Activity [3]: 10.8 days; Activity [4]: 12.7%
Nc1nc(N)c2c(n1)N(c1ccc(Cl)cc1)c1ccc(Cl)cc1S2(=O)=O | < 5% | 0% | 
COc1cccc(N2c3cc(Cl)ccc3S(=O)(=O)c3c(N)nc(N)nc32)c1 | < 5% | 56.3% | 
Nc1n[nH]c2c1S(=O)(=O)c1cc(Cl)ccc1N2c1ccccc1 | < 5% | 0% | 
Nc1n[nH]c2c1S(=O)(=O)c1cc(Cl)ccc1N2c1cccc(Cl)c1 | < 5% | 0% | 
Cc1ccc(C)c(N2c3ccc(Cl)cc3S(=O)(=O)c3c(N)n[nH]c32)c1 | < 5% | 0% | 
Cc1ccccc1N1c2cc(Cl)ccc2S(=O)(=O)c2c(N)n[nH]c21 | < 5% | 92.3% | Activity [3]: 13 days; Activity [5]: inactive; Activity [4]: 9.75%
Cc1ccc(N2c3ccc(Cl)cc3S(=O)(=O)c3c(N)n[nH]c32)cc1 | < 5% | 0% | 
CC(=O)N[C@@H](CC(C)C)C(=O)N[C@@H](CC(C)C)C(=O)N[C@H](C=O)CCCNC(=N)N [LEUPEPTIN] |  | 89.1% | 

SMILES | inhibition [1] | inhibition at 10 µM [2] | also measured
Nc1nc(N)c2c(n1)N(c1ccc(Br)cc1)c1ccc(Cl)cc1S2(=O)=O | < 5% | 0% | 
COc1ccc(N2c3cc(Cl)ccc3S(=O)(=O)c3c(N)n[nH]c32)cc1 | < 5% | 54.8% | 
Cc1ccc(C)c(N2c3cc(Cl)ccc3S(=O)(=O)c3c(N)nc(N)nc32)c1 | < 5% | 64.6% | 
Nc1n[nH]c2c1S(=O)(=O)c1cc(Cl)ccc1N2c1ccc(Br)cc1 | < 5% | 0% | 
Nc1n[nH]c2c1S(=O)(=O)c1cc(Cl)ccc1N2c1ccc(Cl)cc1 | < 5% | 0% | 
COc1ccc(N2c3cc(Cl)ccc3S(=O)(=O)c3c(N)nc(N)nc32)cc1 | < 5% | 40.9% | 
Nc1nc(N)c2c(n1)N(c1ccc(Cl)c(Cl)c1)c1cc(Cl)ccc1S2(=O)=O | < 5% | 76% | 
COc1ccc(N2c3ccc(Cl)cc3S(=O)(=O)c3c(N)nc(N)nc32)cc1 | < 5% | 0% | 
Nc1n[nH]c2c1S(=O)(=O)c1ccc(Cl)cc1N2c1ccccc1 | < 5% | 76.4% | 
Cc1ccc(N2c3cc(Cl)ccc3S(=O)(=O)c3c(N)n[nH]c32)cc1 | < 5% | 78.8% | 
COc1cccc(N2c3ccc(Cl)cc3S(=O)(=O)c3c(N)nc(N)nc32)c1 | < 5% | 0% | 
Cc1ccc(N2c3cc(Cl)ccc3S(=O)(=O)c3c(N)nc(N)nc32)cc1 | < 5% | 50.1% | 
Cc1ccc(N2c3ccc(Cl)cc3S(=O)(=O)c3c(N)nc(N)nc32)cc1 | < 5% | 0% | 
Nc1nc(N)c2c(n1)N(c1cccc(Cl)c1)c1cc(Cl)ccc1S2(=O)=O | < 5% | 0% | 
Cc1ccc(C)c(N2c3ccc(Cl)cc3S(=O)(=O)c3c(N)nc(N)nc32)c1 | < 5% | 0% | 
CCN(CC)CCCC(C)Nc1ccnc2cc(Cl)ccc12 (configuration not stated) [CHLOROQUINE] |  | 24.1% | Activity [6]: 1.3%; Activity [7]: 30 days
Cc1ccccc1N1c2ccc(Cl)cc2S(=O)(=O)c2c(N)n[nH]c21 | < 5% | 0% | 
Cc1ccccc1N1c2ccc(Cl)cc2S(=O)(=O)c2c(N)nc(N)nc21 | < 5% | 0% | 
Nc1n[nH]c2c1S(=O)(=O)c1ccc(Cl)cc1N2c1ccc(Cl)c(Cl)c1 | < 5% | 67.6% | 
Nc1n[nH]c2c1S(=O)(=O)c1ccc(Cl)cc1N2c1ccc(Cl)cc1 | < 5% | 55.8% | 
Nc1nc(N)c2c(n1)N(c1ccc(Cl)cc1)c1cc(Cl)ccc1S2(=O)=O | < 5% | 67.2% | 
